Laboratory results reported in ChEMBL document CHEMBL4334422, “Toxicities and beneficial protection of H2S donors based on nonsteroidal anti-inflammatory drugs” (Medchemcomm, 2019).
Activity calls are given as the source filed them. The rule behind the calls is not given here.

Assays:
[1] = Half life of compound in pH 7.4 phosphate buffer at 40 mM in presence of TECP or cysteine by methylene blue dye based UV-Vis spectrophotometric method; type: physicochemical; conditions: phosphate buffer with TECP or cysteine
How it was run: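 A 40 mM compound solution in pH 7.4 phosphate buffer was mixed with TECP or L-cysteine (1.0 mM) as promoter. Aliquots were mixed with methylene blue reagent, and after 20 min absorbance was read at 670 nm. H₂S was quantified against a Na₂S standard curve, and concentration-versus-time release curves were plotted to give half-lives.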

[2] = Toxicity in Wistar kyoto rat assessed as hemoglobin count in blood at 0.01 mmol/kg, ip administered for 14 days (reference value: 138 g/L); type: organism-based; conditions: in vivo, 336 h
How it was run: (§1)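 Normal WKY rats (6 per group) received compound in 10% 1,3-propanediol intraperitoneally daily for 14 days. Controls received an equal volume of vehicle. Urine was collected in metabolic cages throughout dosing. At the end of dosing, blood was taken from the eyeball for haematology, and urine parameters were analysed.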

[3] = Toxicity in Wistar kyoto rat assessed as urobilinogen level in urine at 0.01 mmol/kg, ip administered for 14 days (reference value: 1 umol/L); type: organism-based; conditions: in vivo, 336 h
How it was run: (§2)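 Normal WKY rats, 6 per group, received an intraperitoneal injection once daily for 14 consecutive days. The compound was dissolved in 10% 1,3-propanediol, and controls received an equal volume of vehicle. Urine was collected in metabolic cages during dosing. At the end, blood was drawn from the eyeball for haematology, and urinalysis values were compared with the vehicle group.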

[4] = Toxicity in Wistar kyoto rat assessed as Vc in urine at 0.01 mmol/kg, ip administered for 14 days; type: organism-based; conditions: in vivo, 336 h; how it was run: as §1
[5] = Toxicity in Wistar kyoto rat assessed as glucose in urine at 0.01 mmol/kg, ip administered for 14 days; type: organism-based; conditions: in vivo, 336 h; how it was run: as §1
[6] = Toxicity in Wistar kyoto rat assessed as eosinophil ratio in blood at 0.01 mmol/kg, ip administered for 14 days (reference value: 1.8%); type: organism-based; conditions: in vivo, 336 h; how it was run: as §1
H9c2 [7] = test: Cytoprotective activity against H2O2-induced toxicity in rat H9c2 cells assessed as increase in cell viability at 10 to 80 uM pretreated with compound followed by H2O2 addition and measured after 8 hrs relative to control; type: functional
How it was run: (§3)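 H9c2 cells were injured with H₂O₂ (400 µM) for 1, 4 or 8 h to give light, medium and heavy damage, in the presence of compound at 10–80 µM. Acetaminophen or ibuprofen served as controls. Viability was measured as mean ± SD of three experiments. SOD and MDA contents were measured as mean ± SD of four experiments. Morphology was assessed by Giemsa staining under light microscopy.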

[8] = Toxicity in Wistar kyoto rat assessed as basophilic ratio in blood at 0.01 mmol/kg, ip administered for 14 days (reference value: 2.2%); type: organism-based; conditions: in vivo, 336 h; how it was run: as §1
[9] = Toxicity in Wistar kyoto rat assessed as bilirubin level in urine at 0.01 mmol/kg, ip administered for 14 days (reference value: 10 umol/L); type: organism-based; conditions: in vivo, 336 h; how it was run: as §1
H9c2 [10] = test: Cytoprotective activity against H2O2-induced toxicity in rat H9c2 cells assessed as increase in SOD level at 10 to 80 uM pretreated with compound followed by H2O2 addition and measured after 8 hrs; type: functional, cell-based; how it was run: as §3
H9c2 [11] = test: Cytoprotective activity against H2O2-induced toxicity in rat H9c2 cells assessed as increase in cell viability at 80 uM pretreated with compound followed by H2O2 addition and measured after 1 hrs relative to control; type: functional; how it was run: as §3
[12] = Toxicity in Wistar kyoto rat assessed as proportion in urine at 0.01 mmol/kg, ip administered for 14 days (reference value: 1.01); type: organism-based; conditions: in vivo, 336 h; how it was run: as §2
[13] = Toxicity in Wistar kyoto rat assessed as neutrophil ratio in blood at 0.01 mmol/kg, ip administered for 14 days (reference value: 54.7%); type: organism-based; conditions: in vivo, 336 h; how it was run: as §2
[14] = Toxicity in Wistar kyoto rat assessed as nitrite level in urine at 0.01 mmol/kg, ip administered for 14 days; type: organism-based; conditions: in vivo, 336 h; how it was run: as §2
[15] = Toxicity in Wistar kyoto rat assessed as platelet count in blood at 0.01 mmol/kg, ip administered for 14 days (reference value: 670 10^9/L); type: organism-based; conditions: in vivo, 336 h; how it was run: as §2
H9c2 [16] = test: Cytotoxicity against rat H9c2 cells assessed as reduction in cell viability at 10 to 80 uM incubated for 24 hrs; type: cell-based; conditions: h9c2, 24 h
How it was run: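 Rat cardiac H9c2 cells were grown in DMEM with 10% FBS and penicillin/streptomycin at 37 °C and 5% CO₂. They were seeded at 5×10⁴ cells/mL and allowed to adhere for 8 h. Cells were exposed to 10, 40 or 80 µM compound for 24 h, and survival was compared with untreated cells.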

[17] = Toxicity in Wistar kyoto rat assessed as lymphocyte ratio in blood at 0.01 mmol/kg, ip administered for 14 days (reference value: 42.1%); type: organism-based; conditions: in vivo, 336 h; how it was run: as §2
[18] = Toxicity in Wistar kyoto rat assessed as urine pH at 0.01 mmol/kg, ip administered for 14 days (reference value: 8.4); type: organism-based; conditions: in vivo, 336 h; how it was run: as §2
Rattus norvegicus = test: Antihypertensive activity in spontaneously hypertensive Wistar kyoto rat assessed as reduction in diastolic arterial pressure at 20 mg/kg, ip administered for 6 hrs and measured every 30 mins post treatment by tail-cuff method; type: functional
How it was run: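 Male SHRs (8 weeks, 300 ± 25 g; 6 per group), given compound intraperitoneally once daily at 8 am in 0.5% (w/v) sodium carboxymethyl cellulose/DMSO 3/1 (v/v), 2 mL·kg⁻¹. Vehicle-treated SHR and WKY controls. SBP, DBP and heart rate were measured by tail-cuff on awake, restrained rats before dosing, then every 30 min for 6 h. Values are mean ± SD of four independent experiments.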

[19] = Toxicity in Wistar kyoto rat assessed as leukocyte in urine at 0.01 mmol/kg, ip administered for 14 days (reference value: 10 ca cells/uL); type: organism-based; conditions: in vivo, 336 h; how it was run: as §2
[20] = Toxicity in Wistar kyoto rat assessed as red blood cell count in blood at 0.01 mmol/kg, ip administered for 14 days (reference value: 6.83 10^12/L); type: organism-based; conditions: in vivo, 336 h; how it was run: as §2
H9c2 [21] = test: Cytoprotective activity against H2O2-induced toxicity in rat H9c2 cells assessed as decrease in MDA level pretreated with compound followed by H2O2 addition and measured after 8 hrs; type: functional, cell-based; how it was run: as §3
[22] = Toxicity in Wistar kyoto rat assessed as monocyte ratio in blood at 0.01 mmol/kg, ip administered for 14 days (reference value: 0.5%); type: organism-based; conditions: in vivo, 336 h; how it was run: as §2
[23] = Toxicity in Wistar kyoto rat assessed as protein level in urine at 0.01 mmol/kg, ip administered for 14 days (Rvb =0 g/L); type: organism-based; conditions: in vivo, 336 h; how it was run: as §2
[24] = Toxicity in Wistar kyoto rat assessed as occult blood cells level in urine at 0.01 mmol/kg, ip administered for 14 days (reference value: 10 /uL); type: organism-based; conditions: in vivo, 336 h; how it was run: as §2
[25] = Toxicity in Wistar kyoto rat assessed as ketone body level in urine at 0.01 mmol/kg, ip administered for 14 days (reference value: 4 umol/L); type: organism-based; conditions: in vivo, 336 h; how it was run: as §2
H9c2 [26] = test: Cytoprotective activity against H2O2-induced toxicity in rat H9c2 cells assessed as increase in cell viability pretreated with compound followed by H2O2 addition and measured after 1 hrs relative to control; type: functional; how it was run: as §3
[27] = Toxicity in Wistar kyoto rat assessed as leukocyte count in blood at 0.01 mmol/kg, ip administered for 14 days (reference value: 6.88 10^9/L); type: organism-based; conditions: in vivo, 336 h; how it was run: as §2

| Compound | half-life at 40000 µM [1] [min] | Activity [2] [g/L] | Activity [3] [µmol/L] | Activity [4] | Activity [5] | Activity [6] [%] | Activity (H9c2 [7]) [%] | Activity [8] [%] | Activity [9] [µmol/L] | Activity (H9c2 [10]) | Activity (H9c2 [11]) [%] | Ratio [12] | Activity [13] [%] | Activity [14] | Activity [15] [×10⁹ /L] | Activity (H9c2 [16]) | Activity [17] [%] | pH [18] | Activity [19] | Activity [20] [×10¹² /L] | further results |
| --- | --- | --- | --- | --- | --- | --- | --- | --- | --- | --- | --- | --- | --- | --- | --- | --- | --- | --- | --- | --- | --- |
| CC(=O)Nc1ccc(OC(=O)CCCCC2CCSS2)cc1 (stereo not drawn) | 14.1 | 135 | 3.3 | Non-Toxic | Non-Toxic | 2.6 | 8.6 | 0.2 | 12 | Active | 13.3 | 1.005 | 31.7 | Non-Toxic | 194 | Non-Toxic | 64.2 | 7.5 | Non-Toxic | 6.08 | Activity (Rattus norvegicus): 110.9 mmHg; Activity (H9c2 [21]): Dose-dependent effect; Activity [22]: 1.3%; Activity [23]: 3.2 g/L; Activity [24]: 80 µL⁻¹; Activity [25]: 4000 µmol/L; Activity (H9c2 [26]): Dose-dependent effect; Activity [27]: 2.89 ×10⁹ /L |
| CC(C)Cc1ccc(C(C)C(=O)Oc2ccc(-c3cc(=S)ss3)cc2)cc1 (stereo not drawn) | 1.4 | 136 | 66 | Non-Toxic | Non-Toxic | 2.6 | < 5 | 0.2 | 50 | Active | 9.4 | 1.005 | 35.9 | Toxic | 114 | Non-Toxic | 60.4 | 7.5 | 500 µL⁻¹ | 5.9 | Activity (Rattus norvegicus): 115.1 mmHg; Activity (H9c2 [21]): Dose-dependent effect; Activity [22]: 0.9%; Activity [23]: 3 g/L; Activity [24]: Non-Toxic; Activity [25]: 500 µmol/L; Activity (H9c2 [26]): Dose-dependent effect; Activity [27]: 3.27 ×10⁹ /L |
| CC(C)Cc1ccc(C(C)C(=O)Oc2ccc(C(N)=S)cc2)cc1 (stereo not drawn) | 20.1 | 119 | 16 | Non-Toxic | Non-Toxic | 1 | < 5 | 0 | 17 | Active | 11.9 | 1.005 | 44.4 | Non-Toxic | 161 | Non-Toxic | 52.8 | 7.5 | 70 µL⁻¹ | 5.5 | Activity (H9c2 [21]): Dose-dependent effect; Activity [22]: 1.8%; Activity [23]: 3 g/L; Activity [24]: Non-Toxic; Activity [25]: Non-Toxic; Activity (H9c2 [26]): Dose-dependent effect; Activity [27]: 1.72 ×10⁹ /L |
